This is a sample that favours compounds with a hit; in the whole collection about 2.3% have one here.
FN deposition inh = fibronectin deposition inhibition; AH1F fibroblasts, Alexa488-fibronectin deposition fluorescence, overnight; inhibition, % at 12.6 µM; AID 743247; hit rate 0.086% among 350,000;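 active = mean inhibition across replicates of 30% or more, regardless of how many single replicates reach that level; inconclusive = mean under 30% yet at least half of replicates reach 30%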;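 also: positive control wells lacked labelled fibronectin entirely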
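Assay system: AH1F fibroblasts / Quantity: 10000 cells per well / Medium: DMEM plus 2% serum, read in PBS / Reagent: labelled fibronectin 24 nM / Dosing: single dose, pinned / Times: 1 h cell attachment, overnight exposure to compound and label / Signal: fluorescence, ex 485 nm, em 525 nm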
EWS-Fli inh = EWS/Fli transcriptional activity inhibition. A673 NR0B1-luciferase reporter, viability-normalised. hit rate 0.67% among 350,000. inhibition, % at 12.6 µM;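 active = mean inhibition of at least 50% after viability correction, with every replicate also passing that limit; inconclusive = mean reaches 50% but only one of two replicates passes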;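 also: firefly luciferase signal divided by Alamar Blue viability fluorescence both relative to DMSO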
TWEAK Fn14 block = inhibitors of TWEAK-Fn14 interaction signaling; TWEAK-stimulated Fn14 reporter cells, luciferase luminescence, 8 h; inhibition, % at 10 µM; hit rate 2% among 360,000; AID 1159606; in the data active = inhibition above about 50%
XiGFP reactiv = activators of X-chromosome reactivation in mouse fibroblasts; XiGFP mouse fibroblasts, % GFP-positive cells imaging, 3 d; cells co-treated with 5-aza-dC sensitizer; scaled so ellipticine positive control = 100%; activation, % at 7.58 µM; hit rate 0.055% among 360,000;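 active = mean normalized replicate activation at least 10% and every replicate at or above 10%; inconclusive = only one of the two criteria met; inactive = mean below 10% and not all replicates reach 10%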;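 also: 0% = median of on-plate neutral control wells and 100% = ellipticine 6 µM median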
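assay system = SV40-immortalized XiGFP fibroblast cells, line 68-5-11 | buffer or medium = DMEM plus 5-aza-dC sensitizer | doses = single-point pinned compound dosing | times = 3-day compound exposure, then 15 min fixation at room temperature | benchmarks = positive control ellipticine, 6 µM final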
LGR2 antag = Drosophila LGR2 receptor signaling inhibition; AID 720647; inhibition, % at 9.99 µM; HEK293 LGR2, CRE-luciferase, bursicon-stimulated, 4 h; hit rate 0.35% among 380,000;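 active = drop in luminescence signal, shown as inhibition above about 50% in the replicate tests, limit read from the data, passing the limit was not always enough; inconclusive = probably only some replicates passing the limit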;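 also: agonist challenge used bursicon conditioned medium at about half maximal strength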
TROY signal inh = blocks TROY-dependent signaling in reporter cells; inhibition, % at 10 µM; Q293 LMP1-TROYcd NF-kB luciferase reporter, 4 h; AID 1347056; hit rate 0.98% among 360,000;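 active = compounds whose plate-normalised and pattern-corrected inhibition of the luciferase reporter signal at the single screening dose is 50% or more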
Starred values were filed as active, the others as inactive; ? = inconclusive; nt = not tested or not shown.

SMILES | FN deposition inh | EWS-Fli inh | TWEAK Fn14 block | XiGFP reactiv | LGR2 antag | TROY signal inh
CC(C)NC(=O)Nc1ccc2c(c1)C(=O)N([C@H](C)CO)C[C@H](C)[C@@H](CN(C)C(=O)Nc1cccc3ccccc13)OCCCC[C@H](C)O2 | nt | 19 | nt | 0 | -11 | nt
COc1cccc(/C=N/NC(=O)c2ccccc2)c1OS(=O)(=O)c1ccccc1 | 5 | 2 | 76* | 0 | 9 | -29
COc1ccc2nc(NC(=O)c3ccccc3F)sc2c1 | 1 | 5 | 47 | 0 | 63* | -24
N/C(=N\OC(=O)c1ccc(Cl)cc1Cl)c1ccc(Cl)cc1 | nt | nt | 71* | nt | nt | 67*
Clc1ccc(-n2ncc3c(N4CCCC4)ncnc32)cc1 | -5 | nt | 100* | nt | 73* | 80*
C[C@H](CO)N1C[C@H](C)[C@@H](CN(C)C(=O)Nc2ccc3c(c2)OCO3)Oc2ccc(NC(=O)Nc3ccc4c(c3)OCO4)cc2CC1=O | nt | nt | nt | 0 | -8 | nt
CCOC(=O)CSc1n[nH]c(NC(=O)c2ccc(F)cc2)n1 | nt | nt | 50* | nt | nt | 5
COc1ccc2cc3cc(C(=O)NCCc4ccc(OC)c(OC)c4)oc3nc2c1 | -4 | nt | 66* | nt | nt | 15
CNC[C@@H]1OCCCC[C@@H](C)Oc2ccc(NC(=O)Nc3ccccc3)cc2C(=O)N([C@H](C)CO)C[C@H]1C | nt | -2 | nt | -1 | -1 | nt
COc1ccc(NC(=O)N2CCCc3ccccc32)c(OC)c1 | 9 | -8 | 51* | 0 | 3 | 70*
O=C(Nc1ccc(N2CCN(Cc3ccccc3F)CC2)cc1)c1ccccc1[N+](=O)[O-] | 1 | 3 | 8 | 0 | 3 | 19
COCC(=O)N1CC2(CCN(C(=O)CN3CCOCC3)CC2)c2c([nH]c3cc(OC)ccc23)[C@@H]1CO | nt | 7 | nt | 0 | -2 | nt
N#Cc1cccc(-c2ccc([C@@H]3[C@H](CO)N4CCCCN(C(=O)Nc5cccc(F)c5)C[C@@H]34)cc2)c1 | nt | 26 | nt | 0 | 96* | nt
C[C@@H]1CN([C@H](C)CO)C(=O)Cc2cc(NC(=O)c3ccncc3)ccc2O[C@@H]1CN(C)CC1CC1 | -1 | 11 | nt | -1 | 2 | nt
CCCCNc1c(-c2ccc(SC3CCCCC3)c(OC)c2)nc2ccc(C)cn12 | 11 | 29 | 6 | 0 | 16 | 4
CN(C)C(=O)[C@@H]1[C@@H](CO)[C@@H]2Cn3c(ccc(-c4ccccc4)c3=O)[C@H]1N2C(=O)C1CC1 | nt | -5 | nt | 0 | 2 | nt
CCOc1c(Br)cc(CNc2ccc3c(c2)OCCO3)cc1OC | nt | nt | 85* | nt | nt | 59*
Cc1noc(C)c1NC(=O)N(C)C[C@H]1OCCCC[C@H](C)Oc2ccc(NC(=O)NC3CCCCC3)cc2C(=O)N([C@@H](C)CO)C[C@@H]1C | 5 | -8 | nt | 0 | -18 | nt
COc1cccc2sc(Nc3nc(-c4cc5ccccc5oc4=O)cs3)nc12 | -4 | nt | 37 | 0 | 14 | 1
COC(=O)[C@H]1[C@@H](O)[C@@]2(O)c3c(OC)cc(OC)cc3O[C@@]2(c2ccc(OC)cc2)[C@@H]1c1ccc(F)cc1 | 4 | 39 | nt | 0 | 86* | nt
C[C@@H]1CN([C@H](C)CO)C(=O)c2cc(-c3ccccc3)cnc2O[C@H]1CN(C)C(=O)C1CCCCC1 | nt | 5 | nt | 1 | -2 | nt
CCCC#Cc1cnc2c(c1)C(=O)N([C@H](C)CO)C[C@@H](C)[C@H](CN(C)C(=O)C1CCOCC1)O2 | nt | -2 | nt | -1 | -15 | nt
N=c1c(S(=O)(=O)c2ccc(Cl)cc2)cc2c(=O)n3ccccc3nc2n1Cc1ccco1 | 5 | -3 | 53* | 0 | -13 | 31
O=C(/C=C/Sc1ccccc1)c1ccccc1 | 2 | 24 | 90* | nt | -50 | 34
Cc1cc(C)cc(NC(=O)C2CCN(S(=O)(=O)c3ccc4c(c3)NC(=O)C(C)S4)CC2)c1 (stereo unspecified) | -1 | nt | -2 | 0 | 12 | 26
SMILES | FN deposition inh | EWS-Fli inh | TWEAK Fn14 block | XiGFP reactiv | LGR2 antag | TROY signal inh
O=C(Cc1ccncc1)NCC[C@@H]1CC[C@@H](NC(=O)C2CCOCC2)[C@H](CO)O1 | -23 | 6 | nt | 0 | -9 | nt
CC[C@H](C)[C@@H]1NC(=O)[C@@H](CC(C)C)NC(=O)[C@H](C(C)C)NC(=O)[C@H]2CSSC[C@H](NC1=O)C(=O)N2 | 34* | 68* | 107* | 0 | 72* | 86*
N#Cc1cccc(-c2ccc(C3[C@@H]4CN(C(=O)C5CCOCC5)C[C@H]3N4)cc2)c1 (stereo partly specified) | -5 | -5 | nt | 0 | 17 | nt
Cc1noc(C)c1S(=O)(=O)Nc1ccc2c(c1)C(=O)N([C@@H](C)CO)C[C@H](C)[C@H](CN(C)Cc1ccc3c(c1)OCO3)OCCCC[C@H](C)O2 | nt | -4 | nt | 0 | 0 | nt
Cc1ccc(CNc2ccc3c(c2)ncn3C(C)(C)C)cc1 | -2 | -118 | 8 | 0 | -55 | 63*
Cc1cccc(NC(=O)COc2cccc3c2CCN(C)C3=O)c1C | nt | 3 | 8 | 0 | -5 | 0
CC1(C)Cc2ccccc2C(/C(=N\Nc2cccc(Cl)c2)C(N)=O)=N1 | nt | nt | 56* | 0 | 37 | 27
O=C1CSC(c2ccccn2)N1c1ccc2ccccc2c1 (stereo unspecified) | 1 | nt | 11 | nt | nt | -4
CCCCCNC(=O)Cn1c(=O)c2c(ncn2CC(C)C)n(Cc2ccccc2)c1=O | -6 | -17 | 50* | nt | 1 | 2
O=c1c2ccccc2oc2cc(C#Cc3ccccn3)ccc12 | -7 | -21 | 65* | 0 | -39 | 14
CC(C)NC(=O)Nc1ccc2c(c1)C(=O)N([C@@H](C)CO)C[C@@H](C)[C@@H](CN(C)Cc1ccc(C(=O)O)cc1)OCCCC[C@@H](C)O2 | 7 | 4 | nt | 0 | 1 | nt
CC1CCc2nc(N)c(C#N)c(-c3cccnc3)c2C1 (stereo unspecified) | 13 | 3 | 83* | 0 | 27 | 54*
Cc1ccccc1S(=O)(=O)NCC[C@H]1CC[C@H](NC(=O)C2CC2)[C@H](CO)O1 | -10 | -3 | nt | 0 | -4 | nt
CC(=O)c1ccc(-n2c(C)ccc2-c2ccccc2)cc1 | -5 | nt | 82* | nt | nt | 37
Cc1cn([C@H]2C[C@H](O)[C@@H](CNC(=O)[C@H](N)Cc3cn(COCc4ccccc4)cn3)O2)c(=O)[nH]c1=O | 5 | 3 | 51* | 0 | 14 | -18
CCOC(=O)c1sc(NC(=O)c2ccc(CC)s2)nc1C | nt | nt | 19 | nt | nt | -51
CCOc1cc(CNc2ccc3c(c2)OCCO3)cc(Br)c1OC | nt | nt | 94* | nt | nt | 85*
C[C@@H]1CN([C@@H](C)CO)C(=O)c2cc(NC(=O)Nc3cccc4ccccc34)ccc2O[C@@H](C)CCCCO[C@@H]1CN(C)CC1CCCCC1 | nt | 82* | nt | 0 | -10 | nt
Cc1cccc(NC(=S)N=Nc2c(O)n(CN3CCOCC3)c3ccccc23)c1C | -4 | nt | 50* | 1 | 17 | -10
Cc1ccc(OC(=O)N(C)C[C@@H]2OCc3ccccc3-c3ccccc3C(=O)N([C@H](C)CO)C[C@H]2C)cc1 | -7 | 12 | nt | 0 | -3 | nt
C=CCOC(=O)C1=C(C)N=c2s/c(=C3\C(=O)N(CC(=O)O)c4ccccc43)c(=O)n2C1c1ccc(OC)cc1 (stereo unspecified) | -17 | -3 | 59* | 1 | -6 | -4
C[C@@H]1CCCCO[C@H](CN(C)Cc2ccc(Cl)c(Cl)c2)[C@@H](C)CN([C@H](C)CO)C(=O)c2cc(NS(C)(=O)=O)ccc2O1 | nt | -10 | nt | 0 | 5 | nt
Cc1ccc(C(=O)C[n+]2cccc3ccccc32)cc1 | -7 | nt | 32 | nt | nt | 50*

Source: PubChem BioAssay
